The source made the active and inactive calls. No cut-off for these calls is given here.
Key:
[1] = Growth inhibition of PLP2 cells after 48 hrs by SRB assay; format: cell-based, Sus scrofa; conditions: pig
In short: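 Porcine liver primary cells (PLP2), established by the authors, subcultured before confluence, seeded 1.0 × 10^4 cells/well in DMEM with 10% FBS and penicillin/streptomycin. Treated 48 h with compound solutions, then sulforhodamine B read-out. GI50 is the concentration inhibiting 50% of net growth; three independent experiments in triplicate, mean ± SD; ellipticine positive control.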

HCT-15 = assay: Growth inhibition of human HCT15 cells after 48 hrs by SRB assay; format: functional; conditions: HCT-15, 48 h
In short: (§1)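 Sulforhodamine B assay. MCF-7, NCI-H460, HCT15 kept in RPMI-1640 with 10% heat-inactivated FBS and 2 mM glutamine, seeded 7.5 × 10^3 cells/well. HeLa and HepG2 kept in DMEM with 10% FBS, 2 mM glutamine and penicillin/streptomycin, seeded 1.0 × 10^4 cells/well. Cultures at 37 °C, 5% CO2. GI50 is the concentration giving 50% inhibition of net growth; three independent experiments in triplicate, mean ± SD; ellipticine positive control.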

HeLa = assay: Growth inhibition of human HeLa cells after 48 hrs by SRB assay; format: functional; in short: as §1
NCI-H460 [2] = assay: Growth inhibition of human NCI-H460 cells after 48 hrs by SRB assay; format: functional; conditions: NCI-H460, 48 h; in short: as §1
MCF7 [3] = assay: Growth inhibition of human MCF7 cells after 48 hrs by SRB assay; format: functional; conditions: MCF7, 48 h; in short: as §1
HepG2 = assay: Growth inhibition of human HepG2 cells after 48 hrs by SRB assay; format: functional; conditions: HepG2, 48 h; in short: as §1
[4] = Growth inhibition of human A375-C5 cells; format: functional
NCI-H460 [5] = assay: Growth inhibition of human NCI-H460 cells; format: functional
MCF7 [6] = assay: Growth inhibition of human MCF7 cells; format: functional
NCI-H460 [7] = assay: Induction of apoptosis in human NCI-H460 cells at GI50 after 48 hrs by TUNEL assay relative to DMSO-treated control; format: functional
In short: (§2)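 NCI-H460 seeded at 1 × 10^5 cells/well, grown 24 h at 37 °C, treated with compound at GI50, DMSO vehicle or medium for 24 h or 48 h. Fixed in 4% paraformaldehyde 30 min, cytospun, permeabilized with ice-cold 0.1% Triton X-100 in 0.1% sodium citrate 2 min, TUNEL reaction mix (enzyme 1:20) 1 h, DAPI counterstain. Fluorescence microscopy counting at least 500 cells per slide (about 300 in some 48 h samples). Mean ± SEM of three independent experiments; two-tailed paired t-test versus DMSO.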

NCI-H460 [8] = assay: Induction of apoptosis in human NCI-H460 cells at GI50 after 24 hrs by TUNEL assay; format: functional, cell-based; in short: as §2
NCI-H460 [9] = assay: Cell cycle arrest in human NCI-H460 cells assessed as accumulation at sub-G1 phase at GI50 after 24 hrs by propidium iodide staining-based flow cytometry; format: functional
[10] = Growth inhibition of human A375-C5 cells after 48 hrs by SRB assay; format: functional; conditions: A375-C5, 48 h

SMILES | GI50 (HCT-15) [µM] | GI50 (HeLa) [µM] | GI50 (NCI-H460 [2]) [µM] | GI50 (MCF7 [3]) [µM] | GI50 (HepG2) [µM] | GI50 (NCI-H460 [5]) [µM] | GI50 (MCF7 [6]) [µM] | GI50 at 48 h [1] [µM] | GI50 [4] [µM] | Activity (NCI-H460 [7]) [%] | Activity (NCI-H460 [8]) | Activity (NCI-H460 [9]) | GI50 [10] [µM]
Fc1ccc(Nc2ccnc3ccsc23)cc1 | 91.2 | 77.5 | 78.5 | 80.7 | 26.3 |  |  | 100 |  |  |  |  | 
COC(=O)c1sc2cc(Oc3cccc(OC)c3OC)cnc2c1N |  |  |  |  |  | 1 | 1 |  | 1 |  |  |  | 
Cc1c2ccncc2c(C)c2c1[nH]c1ccccc12 [ELLIPTECINE] | 1.91 | 3.28 | 5.77 | 4.32 | 5.38 |  |  | 2.06 |  |  |  |  | 
COC(=O)c1sc2cc(Oc3cccc(OC)c3)cnc2c1N |  |  |  |  |  | 1 | 1 |  | 1 |  |  |  | 
COc1ccccc1Nc1ccnc2ccsc12 | 5.91 | 1.4 | 5.4 | 5.88 | 18 |  |  | 6.56 |  | >30 | Active | Active | 
COc1ccc(Nc2ccnc3ccsc23)cc1 | 25.9 | 20.4 | 19.4 | 20.2 | 22.1 |  |  | 22.7 |  |  |  |  | 
COC(=O)c1sc2cccnc2c1Nc1ccc(OC)cc1N |  |  | 1 | 1 | 1 |  |  |  |  |  |  |  | 1

More lines, main results first:

GI50 (HCT-15) [µM] | GI50 (HeLa) [µM] | GI50 (NCI-H460 [2]) [µM] | GI50 (MCF7 [3]) [µM] | GI50 (HepG2) [µM] | GI50 (NCI-H460 [5]) [µM] | GI50 (MCF7 [6]) [µM] | SMILES | GI50 at 48 h [1] [µM] | GI50 [4] [µM] | Activity (NCI-H460 [7]) [%] | Activity (NCI-H460 [8]) | Activity (NCI-H460 [9]) | GI50 [10] [µM]
88.1 | 33.8 | 101 | 98.5 | 45.1 |  |  | Fc1ccc(Oc2ccnc3ccsc23)cc1 | > 125 |  |  |  |  | 
0.39 | 3.14 | 1.04 | 1.56 | 2.7 |  |  | COc1cccc(Oc2ccnc3ccsc23)c1 | 26.7 |  | >30 | Active | Active | 
70.7 | 69.2 | 77.5 | 63.7 | 32 |  |  | Fc1cccc(Nc2ccnc3ccsc23)c1 | 119 |  |  |  |  | 
91.2 | 28.9 | 94.2 | 90.9 | 62.7 |  |  | COc1ccccc1Oc1ccnc2ccsc12 | > 125 |  |  |  |  | 
97.2 | 50.3 | 78 | 74.3 | 16.4 |  |  | Fc1ccccc1Oc1ccnc2ccsc12 | 87.2 |  |  |  |  | 
86.7 | 26.4 | 79.5 | 94.4 | 25.8 |  |  | Fc1ccccc1Nc1ccnc2ccsc12 | 115 |  |  |  |  | 
103 | 34.5 | 103 | 102 | 42.6 |  |  | Fc1cccc(Oc2ccnc3ccsc23)c1 | > 125 |  |  |  |  | 
0.31 | 0.09 | 0.28 | 0.25 | 5.02 |  |  | COc1cccc(Nc2ccnc3ccsc23)c1 | 1.94 |  | >30 | Active | Active | 
86 | 49.4 | 86.8 | 93.3 | 53.2 |  |  | COc1ccc(Oc2ccnc3ccsc23)cc1 | 94.5 |  |  |  |  | 

Reference: ChEMBL document CHEMBL2434926, “New di(hetero)arylethers and di(hetero)arylamines in the thieno[3,2-b]pyridine series: synthesis, growth inhibitory activity on human tumor cell lines and non-tumor cells, effects on cell cycle and on programmed cell death” (Eur J Med Chem, 2013)
